This note sets out measurements from ChEMBL document CHEMBL1157925, “Identification of a novel series of potent RON receptor tyrosine kinase inhibitors” (Bioorg Med Chem Lett, 2010).

As usually defined, the IC50 is the concentration needed to halve the response being measured. A lower IC50 goes with higher potency. A word on the inhibition: it is the relative decrease from the control value, in per cent. High values mean strong suppression, low ones little suppression. Broadly, the Tmax is the time from dosing to the highest level. As a reminder, the bioavailability is dose-corrected exposure relative to a reference, in per cent. Read a low bioavailability as poor availability. One may read the half-life as the time in which the quantity being followed falls by half. A high value points to slow loss.

Data set [1] deals with Vascular endothelial growth factor receptor 2 (Homo sapiens, UniProt P35968). Put plainly: Inhibition of VEGFR2. In outline:
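GST-fused VEGFR-2/KDR catalytic domain from baculovirus-infected Sf9 cells, glutathione-agarose purified, 5 nM. Buffer: 60 mM Hepes pH 7.5, 3 mM MgCl2, 3 mM MnCl2, 1.2 mM β-mercaptoethanol, 0.1 mg/mL BSA, 3 µM vanadate. Mg-ATP at 2× Km. Enzyme, inhibitor and ATP were first combined for 4 min on ice. Reaction ran on immobilized poly(Glu4,Tyr) at 30 °C for 10 min and was stopped with EDTA. DELFIA Eu-anti-phosphotyrosine read-out. Seven concentrations in triplicate; IC50 from a 4-parameter fit.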

The target in data set [2] is T1, Hepatocyte growth factor receptor (Homo sapiens, UniProt P08581). Put plainly: Inhibition of c-Met.
The target in data set [3] is Macrophage-stimulating protein receptor (Homo sapiens, UniProt Q04912). The data set is described as follows: Inhibition of TPR-tagged RON catalytic domain expressed in HEK293 cells. The data set is classed as cell-based.
In data set [4] the test system is HCT-116. Put plainly: Antitumor activity against human HCT116 cells by MTT assay.
The target in data set [5] is Cytoplasmic tyrosine-protein kinase BMX (Homo sapiens) (UniProt P51813). The data set is described as follows: Inhibition of BMX. The note with it: concentration not given here. In outline:
(§1)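 Outsourced kinase panel of 23 enzymes (Millipore KinaseProfiler); single test concentration of 0.1 µM; percent inhibition of kinase activity reported.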

For data set [6], the target named is Proto-oncogene tyrosine-protein kinase receptor Ret (Homo sapiens) (UniProt P07949). The data set is described as follows: Inhibition of Ret. The note with it: concentration not given here. The method in brief:
as §1

Data set [7] deals with Glycogen synthase kinase-3 beta (Homo sapiens) (UniProt P49841). The data set is described as follows: Inhibition of GSK3-beta. To be noted: concentration not given here. The method in brief:
as §1

In data set [8] the target is Inhibitor of nuclear factor kappa-B kinase subunit beta (Homo sapiens) (UniProt O14920). The data set is described as follows: Inhibition of IKK-beta. To be noted: concentration not given here. The method in brief:
as §1

The target of data set [9] is Dual specificity mitogen-activated protein kinase kinase 1 (Homo sapiens) (UniProt Q02750). The data set is described as follows: Inhibition of MEK1. To be noted: concentration not given here. The method in brief:
as §1

Data set [10] deals with LIM domain kinase 1 (Homo sapiens) (UniProt P53667). Put plainly: Inhibition of LIMK1. The note with it: concentration not given here. The method in brief:
as §1

For data set [11], the target named is 3-phosphoinositide-dependent protein kinase 1 (Homo sapiens) (UniProt O15530). The data set is described as follows: Inhibition of PDK1. To be noted: concentration not given here.
Data set [12] can be described thus: Clearance in rat at 2.5 mg/kg, iv and 5 mg/kg, po. In kind it is ADME, organism-based. To be noted: in vivo.
Data set [13] has as its target Serine/threonine-protein kinase pim-1 (Homo sapiens) (UniProt P11309). The data set is described as follows: Inhibition of PIM1. To be noted: concentration not given here. In outline:
as §1

Data set [14] relates to Rattus norvegicus. Put plainly: Cmax in rat at 5 mg/kg, po. The arrangement: dose 5 mg/kg, route oral. In kind it is ADME, organism-based. To be noted: in vivo.
A short description of data set [15]: Tmax in rat at 5 mg/kg, po. More on the design: dose 5 mg/kg, route oral. The note with it: in vivo. In kind it is ADME, organism-based.
Data set [16] deals with Phosphatidylinositol 4,5-bisphosphate 3-kinase catalytic subunit beta isoform (Homo sapiens) (UniProt P42338). Put plainly: Inhibition of PI3Kbeta. The note with it: concentration not given here. In outline: as §1
Data set [17] has as its target Serine/threonine-protein kinase haspin (Homo sapiens) (UniProt Q8TF76). The data set is described as follows: Inhibition of haspin. The note with it: concentration not given here. The method in brief: as §1
Data set [18] is described as follows: Volume of distribution at steady state in rat at 2.5 mg/kg, iv and 5 mg/kg, po. The data set is classed as ADME, organism-based. The note with it: in vivo, read-out: Vdss.
Data set [19] deals with Ephrin type-B receptor 4 (Homo sapiens) (UniProt P54760). The data set is described as follows: Inhibition of EphB4. The note with it: concentration not given here. The method in brief: as §1
Data set [20] concerns the target T1, Hepatocyte growth factor receptor. Put plainly: Inhibition of c-Met phosphorylation in human MKN45 cells. The data set is classed as cell-based, MKN-45.
Data set [21] has as its target ALK tyrosine kinase receptor (Homo sapiens) (UniProt Q9UM73). The data set is described as follows: Inhibition of ALK. The note with it: concentration not given here. In outline:
as §1

In data set [22] the target is Tyrosine-protein kinase JAK3 (Homo sapiens) (UniProt P52333). The data set is described as follows: Inhibition of JAK3. The note with it: concentration not given here. In outline: as §1
Data set [23] in a line: Oral bioavailability in rat at 5 mg/kg, po. To be noted: in vivo. The data set is classed as ADME, organism-based.
The target of data set [24] is Angiopoietin-1 receptor (Homo sapiens) (UniProt Q02763). Put plainly: Inhibition of Tie2. To be noted: concentration not given here. The method in brief: as §1
Data set [25] deals with Receptor-type tyrosine-protein kinase FLT3 (Homo sapiens) (UniProt P36888). Put plainly: Inhibition of FLT3. To be noted: concentration not given here. The method in brief:
as §1

Data set [26] has as its target RAC-alpha serine/threonine-protein kinase (Homo sapiens) (UniProt P31749). Put plainly: Inhibition of PKBalpha. To be noted: concentration not given here. In outline: as §1
Data set [27] concerns the target Focal adhesion kinase 1 (Homo sapiens) (UniProt Q05397). Put plainly: Inhibition of FAK. The note with it: concentration not given here. In outline: as §1
The target in data set [28] is Mast/stem cell growth factor receptor Kit (Homo sapiens) (UniProt P10721). The data set is described as follows: Inhibition of cKit. To be noted: concentration not given here. In outline: as §1
The target of data set [29] is RAF proto-oncogene serine/threonine-protein kinase (Homo sapiens) (UniProt P04049). Put plainly: Inhibition of c-Raf. The note with it: concentration not given here. In outline: as §1
Data set [30] can be described thus: Half life in rat at 2.5 mg/kg, iv. To be noted: in vivo. In kind it is ADME, organism-based. The arrangement: dose 2.5 mg/kg, route intravenous.
The target of data set [31] is Serine/threonine-protein kinase Chk1 (Homo sapiens) (UniProt O14757). The data set is described as follows: Inhibition of CHK1. To be noted: concentration not given here. In outline: as §1

`CN(C)C(=O)c1ccc(-c2cc3nccc(Oc4ccc(NC(=O)c5cnn(-c6ccccc6)c5C(F)(F)F)cc4F)c3s2)cc1`: the IC50 in data set [1] was determined as 1400 nM.
The molecule `CN(C)CCN(C)C(=O)c1ccc(-c2cc3nccc(Oc4ccc(NC(=O)c5cnn(-c6ccccc6)c5C(F)(F)F)cc4F)c3s2)cc1` yielded an IC50 in data set [1] of 700 nM.
The molecule `CC(=O)N1CC=C(c2cc3nccc(Oc4ccc(NC(=O)c5cnn(-c6ccccc6)c5C(F)(F)F)cc4F)c3s2)CC1` came in with an IC50 in data set [1] of 1400 nM.
Same read-out and setting: with `Cn1cnc(-c2cc3nccc(Oc4ccc(NC(=O)c5cnn(C(C)(C)C)c5C(F)(F)F)cc4F)c3s2)c1` the figure was 3000 nM; with `CN(C)C(=O)c1ccc(-c2cc3nccc(Oc4ccc(NC(=O)c5cnn(-c6ccccc6)c5C(F)(F)F)cc4F)c3s2)nc1`, 2500 nM; with `Cn1cnc(-c2cc3nccc(Oc4ccc(NC(=O)c5cnn(-c6ccccc6)c5)cc4F)c3s2)c1`, 1400 nM.
`Cn1ccnc1-c1cc2nccc(Oc3ccc(NC(=O)c4cnn(-c5ccccc5)c4C(F)(F)F)cc3F)c2s1` yielded an IC50 in [1] of 1400 nM.
As to `CS(=O)(=O)CCNCc1ccc(-c2cc3nccc(Oc4ccc(NC(=O)c5cnn(-c6ccccc6)c5C(F)(F)F)cc4F)c3s2)cc1`, in [1], the concentration for half-maximal inhibition (IC50) was determined as 1100 nM.
Molecule `CCCc1c(C(=O)Nc2ccc(Oc3ccnc4cc(-c5cn(C)cn5)sc34)c(F)c2)cnn1-c1ccccc1` displayed an IC50 in [1] of 1900 nM.
On to `Cn1cnc(-c2cc3nccc(Oc4ccc(NC(=O)c5cnn(-c6ccccc6)c5N)cc4F)c3s2)c1`, for which the figures for the IC50 in [1], in data set [2] and in [3] were 800 nM, 180 nM and greater than 1000 nM, respectively.
For `Cn1cnc(-c2cc3nccc(Oc4ccc(NC(=O)N5CCN(c6ccccc6)C5=O)cc4F)c3s2)c1`, the half-maximal inhibitory concentration (IC50) result in [4] (hct-116) was “Not Active”; in data set [1], 10 nM.
In [1], `COC[C@H](C)N(Cc1ccc(-c2cc3nccc(Oc4ccc(NC(=O)c5cnn(-c6ccccc6)c5C(F)(F)F)cc4F)c3s2)cc1)C(C)=O` registered an IC50 of 2500 nM.
In [1], `Cc1c(C(=O)Nc2ccc(Oc3ccnc4cc(-c5cn(C)cn5)sc34)c(F)c2)cnn1-c1ccccc1` returned an IC50 of 2000 nM.
`CNC(=O)c1cc(Oc2ccc(NC(=O)c3cnn(-c4ccccc4)c3C(F)(F)F)cc2F)ccn1`: the IC50 in data set [1] is greater than 20000 nM; in data set [2] it was greater than 15000 nM; in data set [3], greater than 10000 nM.
In the case of `Cn1cnc(-c2cc3nccc(Oc4ccc(NC(=O)c5cnn(C)c5C(F)(F)F)cc4F)c3s2)c1`, the IC50 in data set [1] is 700 nM; in [2], 60 nM; in [3], greater than 1000 nM.
Molecule `COc1cc2nccc(Oc3ccc(NC(=O)c4cnn(-c5ccccc5)c4C(F)(F)F)cc3F)c2cc1OC` had an IC50 in data set [1] greater than 2000 nM.
With `Cn1cnc(-c2cc3nccc(Oc4ccc(NC(=O)c5cnn(-c6ccccc6)c5C(F)(F)F)cc4F)c3s2)c1`, the inhibition in [5], in data set [6], in data set [7], in data set [8], in [9] and in data set [10] was less than 40% throughout. Moreover, the inhibition in data set [11], in [13], in [16], in data set [17], in data set [19] and in data set [21] was less than 40% each time. Moreover, the inhibition in data set [22] is less than 40%; in data set [24], less than 40%; in [25], 96%; in [26], less than 40%; in [27], less than 40%; in data set [28] it was less than 40%. Also, the inhibition in [29] and in data set [31] was less than 40% each time. This molecule gave a clearance in [12] of 10.5 mL/min/kg. The IC50 was 80 nM in data set [4] (Homo sapiens, HCT-116); greater than 10000 nM in data set [1]; 150 nM in data set [2]; 500 nM in data set [20]; 50 nM in data set [3]. In data set [14], this molecule showed a Cmax normalised of 0.25 µM/mg/kg. Besides, the Tmax in [15] worked out at 6 h. Also, in data set [18], the Vd is 2.4 L/kg. Moreover, in data set [23], the bioavailability is greater than 30%. For the same molecule, the half-life in data set [30] is 162 min.
For the molecule `COCCNC(=O)c1ccc(-c2cc3nccc(Oc4ccc(NC(=O)c5cnn(-c6ccccc6)c5C(F)(F)F)cc4F)c3s2)nc1`, it took 5300 nM to reach half-maximal inhibition in data set [1] (IC50).
On the same count and under the same terms, with `CN(C)[C@H]1CCN(C(=O)c2ccc(-c3cc4nccc(Oc5ccc(NC(=O)c6cnn(-c7ccccc7)c6C(F)(F)F)cc5F)c4s3)cc2)C1` the figure was 1000 nM.
